# Source: PubChem (several laboratories)
# WT yeast gro inh = growth inhibition of WT yeast, mitochondrial fusion screen; mitochondrial fusion phenotypic screen, WT strain; inhibition, % at 10 µM; 190,000 tested, 2.1% active; AID 1362; in the data active = inhibition above about 58%; tested in S. cerevisiae
# ROMK mod = modulators of human ROMK potassium channel | P48048 | Tet-inducible ROMK, thallium flux fluorescence; actives lie on both sides | B-score at 10 µM | 130,000 tested, 2% active;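 active = signal ratio slope over the read window, or its plate-corrected B-score, at least 3 SD from the plate mean, either direction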;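 also: B-score of the F/F0 ratio slope over 7 to 12 s after thallium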
# p47phox inh = blocks human p47phox regulatory protein of NADPH oxidases. P14598. p47phox/p22phox peptide binding, fluorescence polarization, 2 h. inhibition, % at 24.7 µM. 220,000 tested, 0.53% active;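 active = inhibition above about 30%, limit read from the data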;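 also: 0% = p47phox with labelled peptide and 100% = labelled peptide alone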
# Target sequence (P14598 whole entry, looked up): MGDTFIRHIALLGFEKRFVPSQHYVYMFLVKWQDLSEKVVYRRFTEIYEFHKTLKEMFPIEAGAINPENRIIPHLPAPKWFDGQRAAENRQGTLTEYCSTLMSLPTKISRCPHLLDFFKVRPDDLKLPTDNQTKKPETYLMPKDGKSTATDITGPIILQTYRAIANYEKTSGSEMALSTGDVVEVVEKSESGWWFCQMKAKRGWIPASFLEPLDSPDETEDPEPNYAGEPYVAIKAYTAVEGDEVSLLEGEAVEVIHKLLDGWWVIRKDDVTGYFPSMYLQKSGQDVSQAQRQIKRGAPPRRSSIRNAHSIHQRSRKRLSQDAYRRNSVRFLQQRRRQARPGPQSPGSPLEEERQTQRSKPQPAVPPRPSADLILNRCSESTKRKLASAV
# KCC2 mod = modulators of human KCC2 chloride dependent transport. Q9H2X9. KCC2 cells, thallium flux FluoZin-2 fluorescence. B-score of Tl+ flux slope (higher = more flux/activation; lower = inhibition) at 10 µM. 190,000 tested, 2.2% active;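 active = thallium flux slope and its plate-corrected score both differing from the plate sample mean at a set confidence after two filtering rounds, in either direction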;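 also: slope of fluorescence scaled to starting intensity during 10 to 20 s after thallium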
# 14-3-3 Bad inh = disrupts binding of bovine 14-3-3 zeta to phospho-Bad peptide | P63103 | TR-FRET 14-3-3zeta/Dy647-pBad peptide displacement, 1 h | inhibition, % at 21.7 µM | 220,000 tested, 0.71% active | AID 781;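 active = inhibition above about 70%, limit read from the data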;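 also: 0% = full 14-3-3 plus peptide FRET controls and 100% = background without 14-3-3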
# RBBP9 inh = human RBBP9 hydrolase inhibition. recombinant RBBP9, FP-Rh probe fluorescence polarization. inhibition, % at 7.94 µM. 220,000 tested, 0.2% active. O75884;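 active = inhibition above the campaign mean of all tested compounds plus 3 SD, cut at about 14% in these data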;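 also: plate controls were DMSO wells with RBBP9 for no effect and wells lacking RBBP9 protein for full effect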
# Target sequence (O75884 whole entry, looked up): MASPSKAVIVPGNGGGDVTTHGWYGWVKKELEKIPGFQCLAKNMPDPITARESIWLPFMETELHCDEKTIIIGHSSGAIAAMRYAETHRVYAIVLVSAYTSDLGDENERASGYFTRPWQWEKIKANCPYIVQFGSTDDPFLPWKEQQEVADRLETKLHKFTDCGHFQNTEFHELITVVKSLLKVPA
#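 Material: RBBP9 protein. Amount: RBBP9 at 2.5 µM in dispensed solution, before mixing. Schedule: 30 min then 45 min, 25 °C. Medium: Tris buffer pH 8.0, NaCl, Pluronic. Measured by: fluorescence polarization. Measure: percent inhibition from mP, scaled between DMSO and no-protein wells. Replication: one well per compound.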
# Active calls of the source: *; · = no result shown; + = active, no number; [ ] = another dose, or the depositor's remark. The list is not random: actives were taken first. Their share in the collection is about 5.8%.
SMILES,WT yeast gro inh,ROMK mod,p47phox inh,KCC2 mod,14-3-3 Bad inh,RBBP9 inh
CCN(CC)C(=O)COc1ccc2oc(-c3ccco3)cc(=O)c2c1,-15.2,-0.6,-3.7,-0.995,13.9,0.2
CN(c1ccccc1)S(=O)(=O)c1cccc(NC(=O)C2CC(=O)N(Cc3ccccc3)C2)c1 (stereo unspecified),·,·,+,-0.102,6.2,5.1
CS(=O)(=O)N1CCN(c2ccc([N+](=O)[O-])c(NCc3ccc(Cl)cc3)c2)CC1,-25.2,·,5.3,0.332,71.5*,-5.0
Cc1ccc(C)c(N=Nc2nc3ccccc3n2C)c1,82.4*,·,-3.0,-2.82,3.5,-3.0
Cc1ccccc1-n1nc(CSc2nc3ccccc3[nH]2)c(-c2ccccc2)c1N,35.0,·,-4.2,-0.437,-4.7,-0.3
Cc1ccc(C(c2nnnn2CCc2ccccc2)N2CCC(C)CC2)cc1 (stereo unspecified),74.5*,-0.21,-10.9,-1.2,56.3,-7.3
C#CCOCCOCCOCCNc1nc(N2CCN(C(=O)Cn3cc(CCCCN)nn3)CC2)nc(N2CCN(C(=O)[C@H](C)n3cc(CCCN=C(N)N)nn3)CC2)n1,-8.2,0.623,7.5,1.7,80.5*,-11.1
O=C(NC(=S)NCC1COc2ccccc2O1)c1ccccc1 (stereo unspecified),29.4,·,-0.4,4.33*,-19.7,-4.7
CCn1c(O)c(C2=c3ccccc3=NC2=O)c2cc(Br)ccc21,71.8*,0.973,4.9,1.22,1.4,-8.8
Cc1cc(N/N=C/c2cccc(Cl)c2)nc(NCc2ccccc2)n1,82.1*,·,-18.1,0.051,-1.9,-9.5
Cc1cc(=O)n(CC(C)C)c(O)c1C#N,0.4,·,-19.8,2.14,74.5*,-0.2
O=c1c2c3n(c(=S)nc2[nH]n1-c1ccccc1)CCCCC3,16.9,-0.239,-1.4,1.22,-11.8,-0.7
O=C(CCC(=O)N(CC(=O)NC1CCCC1)C1CCCCC1)Nc1ccccn1,-11.8,0.0751,-0.8,0.18,-11.1,4.7
CCOc1cc(S(=O)(=O)NCc2ccncc2)c(C)cc1C,4.6,-1.26,-4.7,-0.0635,-3.6,-1.9
O=C(N/N=C\c1ccc(F)cc1)c1csnn1,-8.9,-0.161,-1.9,·,89.3*,·
COc1cc2c(cc1NC(=O)c1cccc(Br)c1)CCCC2,72.5*,-0.606,4.2,-0.188,-3.6,-8.9
Cc1onc(-c2ccccc2)c1NC(=O)N(Cc1ccccc1)C(C)C,·,0.453,-2.7,0.262,2.1,-8.6
C/C(=N\NC(=S)NCc1ccccc1)c1ccc2ccccc2c1OC(F)F,68.2*,-0.499,-7.2,1.44,-14.7,-12.4
Cc1ccccc1CSCC(=O)Nc1ccccc1-c1ccccc1,74.0*,-0.82,-6.0,1.43,11.2,-5.4
Cc1cc(C2(c3ccc(O)c(C)c3)C(=O)Nc3ccccc32)ccc1O,0.6,·,-14.6,-0.694,14.3,-11.2
Fc1cccc(C2NC(=S)NC3=C2N2CCC3CC2)c1 (stereo unspecified),5.3,·,-10.1,-0.383,3.8,-10.5
Cc1nc(N2CCOCC2)c2c(C)c(C(=O)Nc3ccccc3C(F)(F)F)sc2n1,20.0,-1.7,-0.9,-0.367,-10.8,-10.1
C/C(=N\O)C(=O)NCCCn1ccnc1,-6.5,2.14*,1.4,0.516,-1.0,-9.0
CCCOc1cccc(C(=O)NC(=S)Nc2cccc(C(F)(F)F)c2)c1,16.6,·,-7.2,10.5*,-11.7,-7.2
CC(=O)c1sc2nc(-c3cccs3)ccc2c1N,-5.2,-1.71,-14.2,-0.131,2.4,-10.4
SMILES,WT yeast gro inh,ROMK mod,p47phox inh,KCC2 mod,14-3-3 Bad inh,RBBP9 inh
Cc1nc(-c2ccc3c(c2)OCO3)cs1,5.6,-0.301,-0.9,·,33.6,-11.6
C=C(C)C1CC=C(C)/C(=N/NC(=O)COc2ccccc2Cl)C1 (stereo unspecified),58.3*,0.797,-12.7,0.00316,11.1,-1.6
CCOC(=O)/C(C#N)=C/Nc1ccccc1OC(F)(F)F,·,-0.0696,-13.1,-1.25,-0.6,2.0
N/C(=N\OC(=O)c1ccccc1Cl)c1ccccc1,5.4,·,-15.8,·,-5.6,-1.4
COC(=O)C1=NN(C(=O)c2cccc(Br)c2)C(O)(c2ccc(Cl)cc2)C1 (stereo unspecified),48.0,0.791,-21.4,92.3*,-9.7,-7.3
S=C(Nc1ccccc1Oc1ccccc1)Nc1cccc(Cl)c1Cl,64.9*,·,-14.2,31.2*,0.1,-2.8
O=C(O)CCC1OC(=O)C(O)=C1c1ccccc1 (stereo unspecified),·,·,2.3,0.561,-1.6,·
Cc1ccc2[nH]c(=O)c(CN(CC3COCCO3)C(=O)Nc3ccccc3F)cc2c1 (stereo unspecified),-4.8,0.382,1.1,-0.142,-13.1,-3.9
CC(c1ccccc1)N(CCC(c1ccccc1)C1CCOC(C)(C)C1)C(=O)c1ccco1 (stereo unspecified),79.0*,·,-6.8,-2.34,-13.0,1.4
COC(=O)c1sc(-c2ccc(C(C)(C)C)cc2)cc1NC(=O)CSCC(=O)O,·,0.732,-9.7,-0.726,5.4,-5.0
O=C(/C=C/c1ccc(N2CCC(c3ccccc3)=N2)cc1)c1ccccc1,8.8,-4.36*,-240.7,0.0305,-14.4,-13.7
Cc1ccsc1CNC1C2CC3CC(C2)CC1C3 (stereo unspecified),-6.5,-1.18,-7.5,-0.219,-1.7,-5.5
CCN(CC)CCn1c2ccccc2c2nc(C)sc21,-5.3,·,-3.5,0.96,82.0*,0.3
COC(=O)c1sccc1NC(=S)N1CCN(c2cc(C)ccc2C)CC1,76.6*,0.00104,-8.9,-0.0325,-5.4,1.8
CC(=O)Nc1ccc(-c2csc(Nc3cc(C)ccn3)n2)cc1,37.9,0.154,-11.7,-1.05,1.6,12.2
COc1cccc(C(=O)N2CCN(C3CCN(Cc4ccccc4)CC3)CC2)c1OC,·,·,0.9,0.906,22.9,-6.2
Cc1ccccc1Nc1c(F)c(F)c(F)c(F)c1C(=O)O,-2.1,-0.66,1.1,-0.66,3.1,-6.4
CN(C)c1ccc(N=Nc2ccccc2C(=O)OCC(=O)NC2CCCC2)cc1,41.8,·,-28.7,-1.29,-1.4,-6.0
O=C(NNS(=O)(=O)c1ccc(C(F)(F)F)cc1)c1cnn(-c2ccccc2)c1C(F)(F)F,·,·,-3.7,0.563,-1.8,-3.2
Cc1cccn2c(CN(C)CCC3CCCCO3)c(C(=O)N3CCCCC3)nc12 (stereo unspecified),16.3,-0.297,-1.3,-0.125,-5.3,-8.1
c1ccc2c(c1)ncn2CCn1cnc2ccccc21,-9.2,1.12,9.7,0.644,7.8,-7.4
Cc1ccc(Cn2nnc3c(=O)[nH]c(C4CCN(S(=O)(=O)c5cc(C)ccc5C)CC4)nc32)cc1,-6.1,·,-20.1,-0.564,6.8,-15.9
O=C(CSc1nnc(-c2ccccc2F)n1CCc1ccccc1)Nc1ccc2[nH]c(=O)[nH]c2c1,14.7,·,-0.5,0.77,-14.1,-11.8
COc1ccc(C(=O)O)cc1S(=O)(=O)NC(C)C,·,·,4.0,0.0577,0.6,1.4
